Calls of active or inactive are those of the source. The calls are words filed in the database; no cut-off is given here. *1 amine or outer side, *2 acyl side, *3 side chain or, on linkers, in order; H or OH if unused. Where a SMILES comes first, the peptide text is derived from it. [ ]: non-standard residue; d: D form. X2 = COc1cc([C@@H]2c3[nH]c4ccccc4c3C[C@@H](C(=O)[*:2])N2[*:1])ccc1O; X3 = COc1ccc([C@@H]2c3[nH]c4ccccc4c3C[C@@H](C(=O)[*:2])N2[*:1])cc1; X1 = O=C([C@@H]1Cc2c([nH]c3ccccc23)[C@@H](c2ccccc2O)N1[*:1])[*:2]
How the values were obtained:
[1] = system: Rattus norvegicus; test: Antithrombotic activity in Wistar rat assessed as reduction of dry thrombus weight at 10 umol/kg; format: functional, organism-based
[2] = system: PC-12; test: Antioxidant activity in rat PC12 cells assessed as protection against nitric oxide-induced reduction of cell viability pretreated 1 he before nitric oxide challenge incubated for 1 hr followed by washout measured after 14 hrs by MTT assay; format: functional, cell-based
Summary of the method: (§1)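 PC12 cells were grown in DMEM with 10% heat-inactivated horse serum and 5% FBS, then seeded at 20,000/well on poly-lysine. After 24 h, cells were pretreated with compound at five concentrations for 1 h. Damage was 1 h with: NO, 2 mM sodium nitroprusside; H₂O₂, 1 mM; ·OH, H₂O₂/Fe(II). Medium was replaced, and MTT survival was read after 14 h. EC50 was derived.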

[3] = system: PC-12; test: Antioxidant activity in rat PC12 cells assessed as protection against hydroxyl radical-induced reduction of cell viability pretreated 1 he before […] incubated for 1 hr followed by washout measured after 14 hrs by MTT assay; format: functional, cell-based; summary of the method: as §1
[4] = system: PC-12; test: Antioxidant activity in rat PC12 cells assessed as protection against hydrogen peroxide-induced reduction of cell viability pretreated 1 he before […] incubated for 1 hr followed by washout measured after 14 hrs by MTT assay; format: functional, cell-based; summary of the method: as §1

SMILES	Activity [1]	EC50 [2]	EC50 [3]	EC50 [4]
C[C@H](NC(=O)[C@@H]1CCCN1C(=O)[C@H](CCCNC(=N)N)NC(=O)CNC(=O)[C@@H]1Cc2c([nH]c3ccccc23)[C@@H](c2ccccc2O)N1)C(=O)N[C@@H](CCCCN)C(=O)O (H-[X1]GRPAK-OH)	Active			
C[C@H](NC(=O)[C@@H]1Cc2c([nH]c3ccccc23)[C@@H](c2ccccc2O)N1)C(=O)N[C@@H](CCCNC(=N)N)C(=O)N1CCC[C@H]1C(=O)N[C@@H](C)C(=O)N[C@@H](CCCCN)C(=O)O (H-[X1]ARPAK-OH)	Active			
COc1ccc([C@H]2N[C@H](C(=O)NCC(=O)N[C@@H](CCCNC(=N)N)C(=O)N3CCC[C@H]3C(=O)N[C@@H](C)C(=O)N[C@@H](CCCCN)C(=O)O)Cc3c2[nH]c2ccccc32)cc1 (H-[X3]GRPAK-OH)	Active			
COc1cc([C@H]2N[C@H](C(=O)N[C@@H](C)C(=O)N[C@@H](CCCNC(=N)N)C(=O)N3CCC[C@H]3C(=O)N[C@@H](C)C(=O)N[C@@H](CCCCN)C(=O)O)Cc3c2[nH]c2ccccc32)ccc1O (H-[X2]ARPAK-OH)	Active			
O=C(O)[C@@H]1Cc2c([nH]c3ccccc23)[C@@H](c2ccccc2O)N1		77 µM	72 µM	38 µM
COc1cc([C@H]2N[C@H](C(=O)O)Cc3c2[nH]c2ccccc32)ccc1O		77 µM	72 µM	38 µM
COc1ccc([C@H]2N[C@H](C(=O)O)Cc3c2[nH]c2ccccc32)cc1		77 µM	72 µM	38 µM
COc1cc([C@H]2N[C@H](C(=O)NCC(=O)N[C@@H](CCCNC(=N)N)C(=O)N3CCC[C@H]3C(=O)N[C@@H](C)C(=O)N[C@@H](CCCCN)C(=O)O)Cc3c2[nH]c2ccccc32)ccc1O (H-[X2]GRPAK-OH)	Active			
COc1ccc([C@H]2N[C@H](C(=O)N[C@@H](C)C(=O)N[C@@H](CCCNC(=N)N)C(=O)N3CCC[C@H]3C(=O)N[C@@H](C)C(=O)N[C@@H](CCCCN)C(=O)O)Cc3c2[nH]c2ccccc32)cc1 (H-[X3]ARPAK-OH)	Active			
C[C@H](NC(=O)[C@@H]1CCCN1C(=O)[C@H](CCCN=C(N)N)NC(=O)CN)C(=O)N[C@@H](CCCCN)C(=O)O (H-GRPAK-OH)	Active			
C[C@H](N)C(=O)N[C@@H](CCCN=C(N)N)C(=O)N1CCC[C@H]1C(=O)N[C@@H](C)C(=O)N[C@@H](CCCCN)C(=O)O (H-ARPAK-OH)	Active			

— ChEMBL document CHEMBL1770118, “A new class of β-carboline alkaloid-peptide conjugates with therapeutic efficacy in acute limb ischemia/reperfusion injury” (Eur J Med Chem, 2011)
